Reference: ChEMBL document CHEMBL1133450, “Synthesis and antitumor activity of thieno-separated tricyclic purines” (2000)

Legend:
HCT-116 [1] = assay: Tested for HCT116 cell growth as percentage of control after 48 hr at 0.1 uM; details: Homo sapiens, HCT-116, 48 h
HCT-116 [2] = assay: Tested for percentage inhibition of HCT116 cell growth after 48 hr at 1 uM; assay type: functional; details: Homo sapiens, HCT-116, 48 h; values are per cent of control
Outline: (§1)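 HCT116 cells grown in DMEM with 2 mM L-glutamine, penicillin/streptomycin, nonessential amino acids, 10% heat-inactivated FBS, 37 °C, 5% CO2. Seeded at 500 cells/well, 72 h later refed with serum-containing medium plus DMSO vehicle or agent. CellTiter96 read-out at 24, 48 or 72 h of treatment, expressed as % of DMSO-treated cells. Mean ± SEM, n = 3-5. Student's t-test, significance p < 0.05.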

HCT-116 [3] = assay: Tested for percentage inhibition of HCT116 cell growth after 72 hr at 100 uM, (p<0.05); assay type: functional; details: Homo sapiens, HCT-116, 72 h; values are per cent of control
Outline: as §1

HCT-116 [4] = assay: Tested for percentage inhibition of HCT116 cell growth after 24 hr at 1 uM; assay type: functional; details: Homo sapiens, HCT-116, 24 h; values are per cent of control
Outline: as §1

HCT-116 [5] = assay: Tested for percentage inhibition of HCT116 cell growth after 72 hr at 0.1 uM; assay type: functional; details: Homo sapiens, HCT-116, 72 h; values are per cent of control
Outline: as §1

HCT-116 [6] = assay: Tested for HCT116 cell growth as percentage of control after 48 hr at 100 uM, (p<0.005); details: Homo sapiens, HCT-116, 48 h
HCT-116 [7] = assay: Tested for percentage inhibition of HCT116 cell growth after 24 hr at 0.1 uM; assay type: functional; details: Homo sapiens, HCT-116, 24 h; values are per cent of control
Outline: as §1

HCT-116 [8] = assay: Tested for percentage inhibition of HCT116 cell growth after 48 hr at 10 uM; assay type: functional; details: Homo sapiens, HCT-116, 48 h; values are per cent of control
Outline: as §1

HCT-116 [9] = assay: Tested for HCT116 cell growth as percentage of control after 72 hr at 1 uM; details: Homo sapiens, HCT-116, 72 h
HCT-116 [10] = assay: Tested for HCT116 cell growth as percentage of control after 24 hr at 100 uM; details: Homo sapiens, HCT-116, 24 h
HCT-116 [11] = assay: Tested for HCT116 cell growth as percentage of control after 24 hr at 10 uM; details: Homo sapiens, HCT-116, 24 h
HCT-116 [12] = assay: Tested for HCT116 cell growth as percentage of control after 72 hr at 10 uM; details: Homo sapiens, HCT-116, 72 h
HCT-116 [13] = assay: Tested for percentage inhibition of HCT116 cell growth after 72 hr at 0.1 uM, (p<0.05); assay type: functional; details: Homo sapiens, HCT-116, 72 h; values are per cent of control
Outline: as §1

HCT-116 [14] = assay: Tested for percentage inhibition of HCT116 cell growth after 48 hr at 100 uM, (p<0.05); assay type: functional; details: Homo sapiens, HCT-116, 48 h; values are per cent of control
Outline: as §1

HCT-116 [15] = assay: Tested for HCT116 cell growth as percentage of control after 24 hr at 10 uM; details: Homo sapiens, HCT-116, 24 h; remark: listed apart in the source

| Structure (SMILES) | growth, % of control at 0.1 µM (HCT-116 [1]) [%] | growth, % of control at 1 µM (HCT-116 [2]) [%] | growth, % of control at 100 µM (HCT-116 [3]) [%] | growth, % of control at 1 µM (HCT-116 [4]) [%] | growth, % of control at 0.1 µM (HCT-116 [5]) [%] | growth, % of control at 100 µM (HCT-116 [6]) [%] | growth, % of control at 0.1 µM (HCT-116 [7]) [%] | growth (% of control) at 10 µM (HCT-116 [8]) [%] | growth, % of control at 1 µM (HCT-116 [9]) [%] | growth, % of control at 100 µM (HCT-116 [10]) [%] | growth (% of control) at 10 µM (HCT-116 [11]) [%] | growth (% of control) at 10 µM (HCT-116 [12]) [%] | growth, % of control at 0.1 µM (HCT-116 [13]) [%] | growth, % of control at 100 µM (HCT-116 [14]) [%] | growth (% of control) at 10 µM (HCT-116 [15]) [%] |
| --- | --- | --- | --- | --- | --- | --- | --- | --- | --- | --- | --- | --- | --- | --- | --- |
| Nc1ncnc2c1sc1nc[nH]c12 | 105 | 98.3 | 51.5 | 107 | 101 | 71.5 | 96.1 | 105 | 96.1 | 82 | 105 | 93.8 |  |  |  |
| Nc1nc(O)c2sc3[nH]cnc3c2n1 | 96.8 | 95.9 | 76.1 | 96.7 |  |  | 98.7 | 85 | 117 | 75.8 |  | 99.5 | 107 | 77 | 93.2 |
